Series [1] has as its system humans. Conditions: up to 1000 mg daily for several months; cited from earlier work.
For series [2], the system named is C4-2 cells. Put plainly: MTS cell proliferation assay of in vitro cytotoxicity. The series is classed as cell-based. Conditions: Homo sapiens, C4-2, 72 h, read-out: half minimal inhibitory concentration (IC50). In short, it runs like this:
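AR-positive human prostate cancer C4-2 cells exposed for 72 hours to individual flavonoids or to a defined three-flavonoid mixture (molar ratio 1:1:2) across graded concentrations. Viability read by MTS cell proliferation assay; IC50 taken from the dose-effect curves. Data represent three or more independent experiments.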
In general terms: Tetrazolium assays rely on reduction of a dye to a coloured formazan, in cell work by metabolically active cells.

Series [3] in a line: Pharmacokinetics and bioavailability of ProFine ingredients. The series is classed as in vivo, Sprague-Dawley rats. Conditions: ProFine 100 mg/kg oral gavage, rat plasma.
Series [4] deals with rats. The settings on record: cited from earlier work.

Data on two molecules can be found in publication PMC6034581 (Neoplasia (New York, N.Y.), 2018).

For `O=c1c(O)c(-c2ccc(O)c(O)c2)oc2cc(O)cc(O)c12` [quercetin], the “adverse effects of human daily intakes” value in series [1] is recorded as “no adverse effects”.
With `O=c1cc(-c2ccc(O)c(O)c2)oc2cc(O)cc(O)c12` [luteolin], the IC50 in series [2] came out at 114 µM. The molecule also displayed a maximum plasma concentration in series [3] of 0.44 µM. In addition, the “acute oral toxicity (LD50)” value in series [4] is more than 5000 mg/kg.
